Source: ChEMBL document CHEMBL1141526, “3-Amino-1,5-benzodiazepinones: potent, state-dependent sodium channel blockers with anti-epileptic activity” (Bioorg Med Chem Lett, 2008)
Activity calls are given as the source filed them. The calls are words filed in the database; no cut-off is given here.

Experiments:
[1] = molecular target: T1, Sodium channel protein type 9 subunit alpha (Homo sapiens, UniProt Q15858); assay: Inhibition of human Nav1.7 sodium channel expressed in HEK293 cells by FRET assay; type: cell-based
How it was run: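 HEK-293 cells stably expressing hNav1.7 were used in a functional membrane-potential assay. Channel block was read as FRET between two membrane-associated dyes; the value is reported as IC50.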
Target sequence in this assay (Q15858 whole entry): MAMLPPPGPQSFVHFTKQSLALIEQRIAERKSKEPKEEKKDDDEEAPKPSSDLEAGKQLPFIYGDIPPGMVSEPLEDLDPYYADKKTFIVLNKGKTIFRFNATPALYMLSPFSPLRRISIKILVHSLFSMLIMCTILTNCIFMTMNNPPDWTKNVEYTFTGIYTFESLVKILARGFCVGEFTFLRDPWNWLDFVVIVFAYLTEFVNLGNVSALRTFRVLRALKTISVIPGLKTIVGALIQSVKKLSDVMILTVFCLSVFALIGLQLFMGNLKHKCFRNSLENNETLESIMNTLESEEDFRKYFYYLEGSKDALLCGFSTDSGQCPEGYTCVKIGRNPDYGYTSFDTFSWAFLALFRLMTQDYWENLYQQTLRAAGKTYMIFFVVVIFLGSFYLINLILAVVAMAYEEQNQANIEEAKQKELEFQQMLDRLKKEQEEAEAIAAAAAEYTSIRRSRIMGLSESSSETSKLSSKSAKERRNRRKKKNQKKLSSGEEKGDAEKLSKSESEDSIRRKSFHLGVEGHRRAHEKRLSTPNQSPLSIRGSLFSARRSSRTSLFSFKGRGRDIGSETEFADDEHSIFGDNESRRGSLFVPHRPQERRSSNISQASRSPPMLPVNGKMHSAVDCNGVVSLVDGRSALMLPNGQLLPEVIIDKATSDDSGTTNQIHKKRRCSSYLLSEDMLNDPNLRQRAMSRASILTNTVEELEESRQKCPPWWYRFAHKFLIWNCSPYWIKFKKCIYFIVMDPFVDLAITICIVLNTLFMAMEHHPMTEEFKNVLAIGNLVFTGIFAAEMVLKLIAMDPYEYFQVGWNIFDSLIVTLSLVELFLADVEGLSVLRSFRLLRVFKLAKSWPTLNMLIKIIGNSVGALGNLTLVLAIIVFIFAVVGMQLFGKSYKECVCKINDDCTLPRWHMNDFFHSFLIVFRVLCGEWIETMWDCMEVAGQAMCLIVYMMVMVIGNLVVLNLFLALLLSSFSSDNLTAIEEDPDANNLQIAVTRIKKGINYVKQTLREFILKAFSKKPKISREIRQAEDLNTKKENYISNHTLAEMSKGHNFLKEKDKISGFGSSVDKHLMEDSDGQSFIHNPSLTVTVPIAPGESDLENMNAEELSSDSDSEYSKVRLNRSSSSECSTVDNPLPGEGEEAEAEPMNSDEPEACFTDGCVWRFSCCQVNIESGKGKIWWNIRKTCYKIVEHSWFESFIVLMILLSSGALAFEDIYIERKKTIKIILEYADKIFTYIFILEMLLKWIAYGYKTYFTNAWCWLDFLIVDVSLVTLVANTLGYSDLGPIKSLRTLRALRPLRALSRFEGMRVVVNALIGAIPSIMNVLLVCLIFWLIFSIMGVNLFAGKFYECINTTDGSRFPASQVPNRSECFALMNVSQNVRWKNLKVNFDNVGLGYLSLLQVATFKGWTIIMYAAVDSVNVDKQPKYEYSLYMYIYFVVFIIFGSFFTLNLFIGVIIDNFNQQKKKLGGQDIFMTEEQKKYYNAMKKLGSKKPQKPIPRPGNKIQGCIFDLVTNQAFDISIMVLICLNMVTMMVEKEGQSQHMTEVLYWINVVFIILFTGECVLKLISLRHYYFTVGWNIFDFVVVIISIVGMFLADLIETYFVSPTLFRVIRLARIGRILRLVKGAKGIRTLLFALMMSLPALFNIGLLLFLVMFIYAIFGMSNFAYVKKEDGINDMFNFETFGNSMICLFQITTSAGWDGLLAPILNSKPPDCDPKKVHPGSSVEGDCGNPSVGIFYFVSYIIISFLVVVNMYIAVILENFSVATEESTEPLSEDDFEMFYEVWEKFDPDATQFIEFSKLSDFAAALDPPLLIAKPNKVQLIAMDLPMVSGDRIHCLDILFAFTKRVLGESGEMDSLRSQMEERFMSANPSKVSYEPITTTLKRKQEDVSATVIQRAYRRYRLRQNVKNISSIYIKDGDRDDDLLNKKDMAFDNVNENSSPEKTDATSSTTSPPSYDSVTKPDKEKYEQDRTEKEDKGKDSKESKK

[2] = system: hERG (Potassium voltage-gated channel subfamily H member 2, Homo sapiens); assay: Displacement of [35S]MK-0499 from human hERG potassium channel at 10 uM
[3] = Oral bioavailability in Sprague-Dawley rat at 3.0 mg/kg; type: ADME, organism-based; settings: in vivo
How it was run: (§1)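 Fasted male Sprague–Dawley rats (n = 3 per route) received 1.0 mg/kg iv through a femoral vein cannula or 3.0 mg/kg po by gavage. Compound was formulated at 1.5 mg/mL in PEG300/water or DMSO/PEG300/water. Serial blood sampled at 5 min (iv only), 15 and 30 min, and 1, 2, 4, 6, 8 h. Plasma was acetonitrile-precipitated and measured by LC–MS/MS.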

[4] = Clearance in Sprague-Dawley rat at 1.0 mg/kg, iv; type: ADME, organism-based; parameters: dose 1 mg/kg, route intravenous; settings: in vivo; how it was run: as §1
[5] = Half life in Sprague-Dawley rat at 1.0 mg/kg, iv; type: ADME, organism-based; parameters: dose 1 mg/kg, route intravenous; settings: in vivo; how it was run: as §1
Mus musculus = assay: Anticonvulsant activity in C57BL6J mouse assessed as prevention of shock-induced tonic-clonic seizures at 3 mg/kg, po after 30 mins; type: functional; settings: for ED50: 0.5 h
How it was run: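 Male C57BL6J mice, 14 weeks old. Dosed 3 mg/kg by gavage in 5% EtOH + 10% Tween 80 + 85% water, sonicated, 2 mL/kg. Maximal electroshock via auricular electrodes 30 min post-dose: 100 Hz, 0.7 ms pulse width, 0.5 s duration, 18 mA. Read-out was protection from tonic–clonic seizures; n = 10.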

[6] = molecular target: T1, Sodium channel protein type 9 subunit alpha; assay: Inhibition of human Nav1.7 sodium channel expressed in HEK293 cells at a membrane potential of -70 mV by whole cell voltage clamp technique; type: cell-based
How it was run: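 Whole-cell voltage clamp on HEK-293 cells stably expressing hNav1.7. Peak current evoked by 20 ms depolarizations from −70 mV. Bath: 40 mM NaCl, 120 mM NMDG–Cl, 1 mM KCl, 2.7 mM CaCl2, 0.5 mM MgCl2, 10 mM NMDG–Hepes, pH 7.4. Pipette: Cs–methanesulfonate/CsCl/CsF/BAPTA-based, pH 7.4. Junction potentials (<4 mV) were not corrected.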
Target sequence in this assay (Q15858 whole entry): as above

[7] = molecular target: T1, Sodium channel protein type 9 subunit alpha; settings: HEK293, 1 uM
Target sequence in this assay (Q15858 whole entry, looked up): as the sequence (Q15858 whole entry) above

[8] = molecular target: T1, Sodium channel protein type 9 subunit alpha; settings: HEK293
Target sequence in this assay (Q15858 whole entry, looked up): as the sequence (Q15858 whole entry) above

[9] = Cmax in Sprague-Dawley rat at 3.0 mg/kg, po; settings: in vivo
[10] = system: hERG (Potassium voltage-gated channel subfamily H member 2, Homo sapiens); assay: Displacement of [35S]MK-0499 from human hERG potassium channel at 1 uM

SMILES	IC50 [1] [nM]	inhibition [2] [%]	inhibition [10] [%]	also measured
CC(C)N1C(=O)[C@H](NC(=O)[C@@H](Cc2c(F)cccc2F)NC(=O)OC(C)(C)C)CN(CC2CC2)c2ccccc21	97	25		
CC(C)(C)OC(=O)N[C@H](Cc1ccccc1)C(=O)N[C@@H]1CN(CC2CC2)c2ccccc2N(CC(F)(F)F)C1=O	30			bioavailability [3]: 5%; clearance [4]: 48 mL/min/kg; half-life [5]: 186 min; Activity (Mus musculus): Active; IC50 [6]: 1.54 nM; Ki [6]: 0.63 nM; inhibition [7]: < 10%; Kr [8]: > 5 µM; Cmax [9]: 30 nM
CC(C)N1C(=O)[C@H](NC(=O)[C@@H](Cc2ccccc2F)NC(=O)OC(C)(C)C)CN(CC2CC2)c2ccccc21 (stereo in doubt; 22) [listing 1 of 2 here]		32		
CN1C(=O)[C@H](NC(=O)[C@@H](Cc2ccccc2F)NC(=O)OC(C)(C)C)CN(Cc2ccccc2)c2ccccc21	25	84	14	
CC(C)N1C(=O)[C@H](NC(=O)[C@@H](Cc2ccc(F)cc2)NC(=O)OC(C)(C)C)CN(CC2CC2)c2ccccc21	196			
CC(C)(C)OC(=O)N[C@H](Cc1ccccc1C(F)(F)F)C(=O)N[C@@H]1CN(CC2CC2)c2ccccc2N(CC(F)(F)F)C1=O	131	11		bioavailability [3]: 10%; clearance [4]: 51 mL/min/kg; half-life [5]: 144 min; Cmax [9]: 60 nM
NC(=O)N1c2ccccc2C=Cc2ccccc21 [CARBAMAZEPINE]				ED50 (Mus musculus): 3.4 mg/kg
CC(C)N1C(=O)[C@H](NC(=O)[C@@H](Cc2ccccc2F)NC(=O)OC(C)(C)C)CN(CC2CC2)c2ccccc21 (stereo in doubt; 14) [listing 1 of 2 here]				IC50 ([1]; hek293): 102 nM
CC(C)(C)OC(=O)N[C@H](Cc1ccccc1OC(F)(F)F)C(=O)N[C@@H]1CN(CC2CC2)c2ccccc2N(CC(F)(F)F)C1=O	73			
CC(C)N1C(=O)[C@H](NC(=O)[C@@H](Cc2ccccc2)NC(=O)OC(C)(C)C)CN(CC2CC2)c2ccccc21	52	42		
CC(C)N1C(=O)[C@H](NC(=O)[C@@H](Cc2cccc(F)c2)NC(=O)OC(C)(C)C)CN(CC2CC2)c2ccccc21	96	17		
CC(C)(C)OC(=O)N[C@H](Cc1cccc(F)c1)C(=O)N[C@@H]1CN(CC2CC2)c2ccccc2N(CC(F)(F)F)C1=O	142	17		
CC(C)N1C(=O)[C@H](NC(=O)[C@@H](Cc2ccccc2F)NC(=O)OC(C)(C)C)CN(CC2CC2)c2ccccc21 (stereo in doubt; 14) [listing 2 of 2 here]		33	7	
CN1C[C@@H](NC(=O)[C@@H](Cc2ccccc2F)NC(=O)OC(C)(C)C)C(=O)N(C)c2ccccc21	142	7	0	
CC(C)N1C(=O)[C@H](NC(=O)[C@@H](Cc2ccccc2F)NC(=O)OC(C)(C)C)CN(CC2CC2)c2ccccc21 (stereo in doubt; 22) [listing 2 of 2 here]	102			
CC(C)N1C(=O)[C@H](NC(=O)[C@@H](Cc2ccccc2OC(F)(F)F)NC(=O)OC(C)(C)C)CN(CC2CC2)c2ccccc21	75	35		bioavailability [3]: 4%; clearance [4]: 30 mL/min/kg; half-life [5]: 144 min; Cmax [9]: 40 nM
CN1C(=O)[C@H](NC(=O)[C@@H](Cc2ccccc2F)NC(=O)OC(C)(C)C)CN(CC2CC2)c2ccccc21	49			
CC(C)(C)OC(=O)N[C@H](Cc1ccc(F)cc1)C(=O)N[C@@H]1CN(CC2CC2)c2ccccc2N(CC(F)(F)F)C1=O	219			
CN1C(=O)[C@H](NC(=O)[C@@H](Cc2ccccc2F)NC(=O)OC(C)(C)C)CN(CC2CCC2)c2ccccc21	81	65	20	
CC(C)(C)OC(=O)N[C@H](Cc1cc(C(F)(F)F)ccc1C(F)(F)F)C(=O)N[C@@H]1CN(CC2CC2)c2ccccc2N(CC(F)(F)F)C1=O	120	6		
CN1C(=O)[C@H](NC(=O)[C@@H](Cc2ccccc2F)NC(=O)OC(C)(C)C)CNc2ccccc21	409	25	0	
Nc1nnc(-c2cccc(Cl)c2Cl)c(N)n1 [LAMOTRIGINE]				ED50 (Mus musculus): 2.2 mg/kg
CC(C)N1C(=O)[C@H](NC(=O)[C@@H](Cc2ccccc2C(F)(F)F)NC(=O)OC(C)(C)C)CN(CC2CC2)c2ccccc21	149			bioavailability [3]: 9%; clearance [4]: 23 mL/min/kg; half-life [5]: 150 min; Cmax [9]: 150 nM
CN1C(=O)[C@H](NC(=O)[C@@H](Cc2ccccc2F)NC(=O)OC(C)(C)C)CN(CC2CCCCC2)c2ccccc21	188	43	17	
CC(C)(C)OC(=O)N[C@H](Cc1ccccc1F)C(=O)N[C@@H]1CN(CC2CC2)c2ccccc2N(CC(F)(F)F)C1=O	101	20	7	
CN1C(=O)[C@H](NC(=O)[C@@H](Cc2ccccc2F)NC(=O)OC(C)(C)C)CN(CC(F)(F)F)c2ccccc21	47	62	36	
